Consider 7 compounds from PubChem BioAssay AID588705 (Broad Institute, 2011).

Calls of active or inactive are those of the source. The rule behind the calls is not given here.

Tested on in one experiment: not listed separately
Kind of experiment: viability of MDA231 breast tumor cells – cell-based, CellTiter-Glo luminescence, dry powder, dose response (AID 588705). To be noted: MDA-MB-231 viability, CellTiter-Glo luminescence, 72 h. In outline: (§1)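 Material: MDA231 (MDA-MB-231) human breast cancer cell line | Amount: 1000 cells/well | Medium: Serum-free DMEM/MEGM screening medium | Incubation: 72 h compound exposure after 24 h attachment | Signal: CellTiter-Glo luminescence for cell viability | Benchmarks: DMSO-only negative control wells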
(In general: Cellular ATP, detected with luciferase, serves as a proxy for viable cell number.)
Consider `O=C(N/N=C/c1ccc[nH]1)c1cc2ccccc2o1`, for which the outcome was inactive.

The subject of another experiment is MDA-MB-231 viability, CellTiter-Glo luminescence, 72 h. Described as above.
Details: not given
Put shortly:
as §1
A word on the AC50: it is the concentration at which the activity in the assay is half-maximal. With `Cc1cc(Cl)ccc1OCC(=O)N/N=C/c1ccc[nH]1`, the concentration at half-maximal activity (AC50) is 16.7 µM. Consider `O=C(COc1ccc(Cl)cc1Cl)N/N=C/c1cnc[nH]1`, for which the AC50 was 31.6 µM. Regarding `O=C(COc1c(Cl)cc(Cl)cc1Cl)N/N=C/c1ccc[nH]1`, the AC50 is 2.81 µM. Take `CC(C)(C)c1ccc2c(c1)OC(C(=O)N/N=C/c1ccc[nH]1)CO2` (configuration not stated): the concentration at half-maximal activity (AC50) was 14.7 µM. For `O=C(COc1ccc(Cl)cc1Cl)N/N=C/c1ccc[nH]1`, the AC50 was 47.6 µM. Turning to `O=C(COc1cc(Cl)ccc1Cl)N/N=C/c1ccc[nH]1`, the concentration at half-maximal activity (AC50) was 7.24 µM.
